According to ChEMBL document CHEMBL2321719, “Discovery of novel α₁-adrenoceptor ligands based on the antipsychotic sertindole suitable for labeling as PET ligands” (Bioorg Med Chem, 2013):

Assays:
[1] = biological target: D(2) dopamine receptor (Homo sapiens, UniProt P14416); experiment: Displacement of [3H]spiperone from human dopamine D2 receptor expressed in CHO cells after 30 mins by scintillation counting analysis; format: cell-based
[2] = biological target: T1, Alpha-1A adrenergic receptor (Bos taurus, UniProt P18130); experiment: Displacement of [3H]prazosine from bovine alpha1A adrenoceptor expressed in BHK cells after 20 mins by scintillation counting analysis; format: cell-based
T1 sequence (P18130 whole entry): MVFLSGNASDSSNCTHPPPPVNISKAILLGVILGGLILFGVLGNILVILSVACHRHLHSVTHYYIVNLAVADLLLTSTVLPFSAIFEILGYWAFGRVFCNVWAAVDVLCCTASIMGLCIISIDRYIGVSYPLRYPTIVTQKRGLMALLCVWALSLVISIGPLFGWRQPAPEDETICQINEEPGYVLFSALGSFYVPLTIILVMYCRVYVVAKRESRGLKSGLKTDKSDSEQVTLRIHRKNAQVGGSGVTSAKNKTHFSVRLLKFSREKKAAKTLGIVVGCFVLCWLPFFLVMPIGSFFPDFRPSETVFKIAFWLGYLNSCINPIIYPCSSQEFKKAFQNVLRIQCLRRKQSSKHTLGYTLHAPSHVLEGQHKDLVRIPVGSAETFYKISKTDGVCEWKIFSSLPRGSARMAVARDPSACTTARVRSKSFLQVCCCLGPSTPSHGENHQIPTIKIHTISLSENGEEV

[3] = Selectivity ratio of Ki for human dopamine D2 receptor to Ki for bovine alpha1A adrenoceptor
How it was run: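 D2: human receptor in CHO membranes, 0.1 nM [3H]spiperone, 50 mM Tris pH 7.4, nonspecific binding with haloperidol, 30 min at 37 °C. Both used GF/B filtration, ≥2 ten-point curves and Cheng–Prusoff.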

[4] = Ratio of drug level in brain to plasma at steady state in rat at 1000 ng/g after 5 hrs; format: ADME, cell-free; conditions: brain and plasma, read-out: BPR
How it was run: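 Steady-state rat brain/plasma ratio was estimated from equilibrium-dialysis free fractions (spike 1000 ng/g, 5 h, 37 °C, LC–MS/MS) as fu,plasma/fu,brain. This assumes passive distribution, with equal unbound concentrations in brain and plasma.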

[5] = Ratio of drug level in brain to plasma in rat at 1 hr; format: ADME, cell-free; conditions: brain and plasma, read-out: BPR
[6] = Unbound fraction in rat brain at 1000 ng/g after 5 hrs by equilibrium dialysis method; format: ADME, tissue-based
How it was run: (§1)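 Free fraction was measured by 96-well equilibrium dialysis through 3 kDa membranes. Plasma was diluted 1:1 with PBS; rat brain was sonicated on ice to 1:2 brain:PBS. Matrices were spiked at 1000 ng/g (n = 6) and dialysed against PBS for 5 h at 37 °C. Samples were read by LC–MS/MS, and fu was calculated per Kalvass–Maurer with correction for brain dilution.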

[7] = Unbound fraction in rat plasma at 1000 ng/g after 5 hrs by equilibrium dialysis method; format: ADME, cell-free; how it was run: as §1
[8] = Apparent permeability across apical to basolateral side in human Caco2 cells at 1 to 20 uM by LC-MS/MS analysis; format: ADME, cell-based; conditions: Caco-2
How it was run: (§2)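 Caco-2 monolayers were grown on permeable filters for 21–28 days. A 2 mM DMSO stock was diluted in Hanks-Hepes buffer, pH 7.4, and added to the apical (A–B) or basolateral (B–A) side. The receiver side was sampled over 240 min and topped up with fresh buffer, then analysed by LC–MS/MS. […] Efflux ratio = Papp(B–A)/Papp(A–B).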

[9] = Efflux ratio of apparent permeability from basolateral to apical side over apical to basolateral side in human Caco2 cells at 1 to 20 uM; format: ADME, cell-based; conditions: Caco-2; how it was run: as §2
[10] = Unbound fraction in human plasma at 1000 ng/g after 5 hrs by equilibrium dialysis method; format: ADME, cell-free; how it was run: as §1
[11] = Unbound fraction in cynomolgus monkey plasma at 1000 ng/g after 5 hrs by equilibrium dialysis method; format: ADME, cell-free, Macaca fascicularis; how it was run: as §1
[12] = Unbound fraction in rhesus monkey plasma at 1000 ng/g after 5 hrs by equilibrium dialysis method; format: ADME, cell-free, Macaca mulatta; how it was run: as §1
[13] = Efflux ratio of apparent permeability from basolateral to apical side over apical to basolateral side in human Caco2 cells at 20 uM; format: ADME, cell-based; conditions: Caco-2
How it was run: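 Caco-2 monolayers grown 21–28 days on permeable filters; 2 mM DMSO stock diluted in Hanks-Hepes buffer, pH 7.4, and added to the apical (A–B) or basolateral (B–A) chamber. The opposite chamber was sampled over 240 min, with buffer replaced, and analysed by LC–MS/MS. Papp = dQ/dt × 1/(A × C0), with area 1.1 cm²; ratio = Papp(B–A)/Papp(A–B); N = 2.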

[14] = Apparent permeability across apical to basolateral side in human Caco2 cells at 20 uM by LC-MS/MS analysis; format: ADME, cell-based; conditions: Caco-2; how it was run: as §2
[15] = biological target: 5-hydroxytryptamine receptor 2A (Homo sapiens, UniProt P28223); experiment: Binding affinity to 5-HT2A receptor (unknown origin) by radioligand displacement assay
How it was run: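 This external human 5-HT2A binding assay (Cerep) tested compounds at two concentrations, one of them 100 nM. Ki was derived from a single run, so the error is unknown.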

[16] = biological target: T2, Alpha-1D adrenergic receptor (Rattus norvegicus, UniProt P23944); experiment: Displacement of [3H]prazosine from rat alpha1D adrenoceptor expressed in CHO cells after 20 mins by scintillation counting analysis; format: cell-based
T2 sequence (P23944 whole entry): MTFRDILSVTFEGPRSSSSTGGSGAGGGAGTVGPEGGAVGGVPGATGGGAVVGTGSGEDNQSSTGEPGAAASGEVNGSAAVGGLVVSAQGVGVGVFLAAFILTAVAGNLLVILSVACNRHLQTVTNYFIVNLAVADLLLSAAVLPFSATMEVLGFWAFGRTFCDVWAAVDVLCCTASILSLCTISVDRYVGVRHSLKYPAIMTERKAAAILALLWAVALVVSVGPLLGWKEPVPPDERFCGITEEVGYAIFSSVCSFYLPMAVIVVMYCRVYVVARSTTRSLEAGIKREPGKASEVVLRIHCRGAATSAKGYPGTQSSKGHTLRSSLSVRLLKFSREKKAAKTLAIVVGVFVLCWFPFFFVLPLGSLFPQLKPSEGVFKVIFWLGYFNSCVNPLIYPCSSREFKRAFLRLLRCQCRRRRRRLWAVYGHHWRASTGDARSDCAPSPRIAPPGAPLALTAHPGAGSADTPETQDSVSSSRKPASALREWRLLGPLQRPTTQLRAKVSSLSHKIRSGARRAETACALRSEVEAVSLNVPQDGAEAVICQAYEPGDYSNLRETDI

[17] = biological target: T3, Alpha-1B adrenergic receptor (Mesocricetus auratus, UniProt P18841); experiment: Displacement of [3H]prazosine from hamster alpha1B adrenoceptor expressed in Rat1 cells after 20 mins by scintillation counting analysis; format: cell-based
T3 sequence (P18841 whole entry): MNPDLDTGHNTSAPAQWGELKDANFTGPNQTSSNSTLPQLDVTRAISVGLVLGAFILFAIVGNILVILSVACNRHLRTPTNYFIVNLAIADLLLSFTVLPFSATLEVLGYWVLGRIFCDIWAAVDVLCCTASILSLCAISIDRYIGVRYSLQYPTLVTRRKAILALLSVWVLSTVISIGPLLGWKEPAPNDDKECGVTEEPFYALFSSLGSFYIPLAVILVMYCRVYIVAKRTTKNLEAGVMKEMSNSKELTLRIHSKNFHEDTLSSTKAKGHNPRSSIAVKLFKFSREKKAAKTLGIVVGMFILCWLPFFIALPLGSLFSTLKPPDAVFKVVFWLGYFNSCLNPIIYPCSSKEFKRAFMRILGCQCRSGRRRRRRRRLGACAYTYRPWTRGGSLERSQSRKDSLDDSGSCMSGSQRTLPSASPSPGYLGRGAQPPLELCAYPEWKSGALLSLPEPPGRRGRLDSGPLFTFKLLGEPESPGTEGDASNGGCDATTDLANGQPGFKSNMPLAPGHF

[18] = biological target: 5-hydroxytryptamine receptor 6 (Homo sapiens, UniProt P50406); experiment: Displacement of [3H]LSD from human 5-HT6 receptor expressed in human HeLa cells after 60 mins by scintillation counting analysis; format: cell-based
How it was run: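 HeLa cells expressing human 5-HT6 were homogenised in 50 mM Tris, pH 7.4. Binding used 50 mM Tris, pH 7.7, and 1 nM [3H]LSD, with nonspecific binding taken with an indolylpiperidine 5-HT6 ligand. Incubation was 60 min at 22 °C, followed by GF/B filtration and scintillation counting. Ki came from ≥2 ten-point curves, via Cheng–Prusoff.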

[19] = biological target: 5-hydroxytryptamine receptor 1B (Homo sapiens, UniProt P28222); experiment: Displacement of [3H]CT from human 5-HT1B receptor expressed in human HeLa cells after 60 mins by scintillation counting analysis; format: cell-based
How it was run: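 Membranes from HeLa cells expressing human 5-HT1B were prepared in ice-cold 50 mM Tris, pH 7.4. The assay ran in 50 mM Tris, pH 7.7, with 0.8 mg/mL WGA SPA beads and 1.5 nM [3H]CT, for 60 min at room temperature, read by scintillation counting. Nonspecific binding was taken with 5-HT creatinine sulphate. Ki came from ≥2 ten-point curves spanning 4 decades, via Cheng–Prusoff.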

Sequence of D(2) dopamine receptor (P14416 whole entry): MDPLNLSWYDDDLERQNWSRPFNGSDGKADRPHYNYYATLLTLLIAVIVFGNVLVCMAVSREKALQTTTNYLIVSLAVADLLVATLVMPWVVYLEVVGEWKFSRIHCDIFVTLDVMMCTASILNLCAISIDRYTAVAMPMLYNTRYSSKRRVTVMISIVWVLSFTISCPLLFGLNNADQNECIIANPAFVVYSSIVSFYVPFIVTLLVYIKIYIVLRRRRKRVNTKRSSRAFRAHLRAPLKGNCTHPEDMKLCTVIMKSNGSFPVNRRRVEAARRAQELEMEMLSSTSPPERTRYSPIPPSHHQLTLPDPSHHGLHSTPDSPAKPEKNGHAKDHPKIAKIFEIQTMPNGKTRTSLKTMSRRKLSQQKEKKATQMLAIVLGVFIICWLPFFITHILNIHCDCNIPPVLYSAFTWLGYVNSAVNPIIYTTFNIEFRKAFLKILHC
Sequence of 5-hydroxytryptamine receptor 2A (P28223 whole entry): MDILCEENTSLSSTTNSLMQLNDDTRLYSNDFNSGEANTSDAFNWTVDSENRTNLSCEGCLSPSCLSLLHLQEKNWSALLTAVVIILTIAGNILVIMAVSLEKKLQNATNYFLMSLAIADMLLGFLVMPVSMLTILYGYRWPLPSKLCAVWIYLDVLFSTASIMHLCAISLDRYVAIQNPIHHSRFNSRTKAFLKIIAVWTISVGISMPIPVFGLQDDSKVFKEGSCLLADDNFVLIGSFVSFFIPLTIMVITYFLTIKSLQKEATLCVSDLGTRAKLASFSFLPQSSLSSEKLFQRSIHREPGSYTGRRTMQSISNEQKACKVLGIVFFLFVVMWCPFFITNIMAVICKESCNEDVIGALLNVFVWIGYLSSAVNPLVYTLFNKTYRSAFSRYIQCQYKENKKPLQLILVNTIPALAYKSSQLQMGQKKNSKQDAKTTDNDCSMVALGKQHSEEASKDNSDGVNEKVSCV
Sequence of 5-hydroxytryptamine receptor 1B (P28222 whole entry): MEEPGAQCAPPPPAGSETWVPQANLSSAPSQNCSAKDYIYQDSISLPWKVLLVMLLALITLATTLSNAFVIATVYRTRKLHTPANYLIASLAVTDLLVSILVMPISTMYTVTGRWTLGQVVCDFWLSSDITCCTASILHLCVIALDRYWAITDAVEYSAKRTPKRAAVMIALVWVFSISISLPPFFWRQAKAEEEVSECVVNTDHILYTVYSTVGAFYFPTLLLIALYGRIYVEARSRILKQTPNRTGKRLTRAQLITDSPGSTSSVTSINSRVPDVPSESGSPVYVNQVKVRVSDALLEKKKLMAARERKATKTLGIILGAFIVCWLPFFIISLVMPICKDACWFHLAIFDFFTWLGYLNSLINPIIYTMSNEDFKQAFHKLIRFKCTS
Sequence of 5-hydroxytryptamine receptor 6 (P50406 whole entry): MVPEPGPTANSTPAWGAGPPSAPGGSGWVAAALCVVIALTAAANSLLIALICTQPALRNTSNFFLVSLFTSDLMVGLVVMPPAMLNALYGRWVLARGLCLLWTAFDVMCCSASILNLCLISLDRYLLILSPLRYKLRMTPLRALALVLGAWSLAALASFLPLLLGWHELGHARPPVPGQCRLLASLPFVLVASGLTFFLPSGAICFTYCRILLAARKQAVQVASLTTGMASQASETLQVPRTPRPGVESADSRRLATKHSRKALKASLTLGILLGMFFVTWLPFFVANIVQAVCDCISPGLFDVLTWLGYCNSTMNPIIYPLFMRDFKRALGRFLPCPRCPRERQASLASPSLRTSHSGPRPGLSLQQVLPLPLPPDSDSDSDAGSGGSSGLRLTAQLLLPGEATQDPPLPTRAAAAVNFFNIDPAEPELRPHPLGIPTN

| Structure (SMILES) | Ki [1] [nM] | Ki [2] [nM] | Ratio Ki [3] | Kp at 5 h, 1000 ng/g [4] | fraction unbound at 5 h, 1000 ng/g [6] | fraction unbound at 5 h, 1000 ng/g [7] | further results |
| --- | --- | --- | --- | --- | --- | --- | --- |
| CN1CCC(c2cn(-c3ccc(F)cc3)c3ccc(-c4cnn(C)c4)cc23)CC1 | 150 | 2.7 | 56 |  |  |  |  |
| CN1CCC(c2cn(-c3ccncc3)c3ccc(-c4cnn(C)c4)cc23)CC1 | 6400 | 38 | 168 |  |  |  |  |
| CN1CCC(c2cn(-c3ccc(F)cc3)c3ccc(-c4cccnc4)cc23)CC1 | 76 | 2.3 | 33 |  |  |  |  |
| CN1CCC(c2cn(-c3ccncc3)c3ccc(-c4cccnc4)cc23)CC1 | 1100 | 22 | 50 |  |  |  |  |
| Cn1nnc(-c2ccc3c(c2)c(C2CCN(CCN4CCNC4=O)CC2)cn3-c2ccc(F)cc2)n1 |  |  |  | 6.3 | 0.0035 | 0.022 | Kp at 1 h [5]: 0.26; Papp A→B at up to 20 µM [8]: 12 ×10⁻⁶ cm/s |
| CCN1CCC[C@H]1CNC(=O)c1c(O)c(Cl)cc(Cl)c1OC [RACLOPRIDE] |  |  |  | 3.4 | 0.08 | 0.27 | Kp at 1 h [5]: 6.4; efflux ratio at up to 20 µM [9]: 0.5; Papp A→B at up to 20 µM [8]: 66 ×10⁻⁶ cm/s |
| CN1CCC(c2cn(-c3ccc(F)cc3)c3ccc(-c4ncn(C)n4)cc23)CC1 | 220 | 0.16 | 1380 | 37 | 0.002 | 0.074 | fraction unbound at 5 h, 1000 ng/g [10]: 0.17; fraction unbound at 5 h, 1000 ng/g [11]: 0.16; fraction unbound at 5 h, 1000 ng/g [12]: 0.18; efflux ratio at 20 µM [13]: 0.7; Papp A→B at 20 µM [14]: 18 ×10⁻⁶ cm/s; Ki [15]: 89 nM; Ki [16]: 15 nM; Ki [17]: 6.4 nM |
| CN1CCC(c2cn(-c3ccc(F)cc3)c3ccc(-c4ccncc4)cc23)CC1 | 27 | 10 | 3 |  |  |  |  |
| CN1CCC(c2cn(-c3ccncc3)c3ccc(-c4ccncc4)cc23)CC1 | 260 | 24 | 11 |  |  |  |  |
| Cn1cc(-c2ccc3c(c2)c(C2CCN(CCN4CCNC4=O)CC2)cn3-c2ccc(F)cc2)nn1 |  |  |  | 8.9 | 0.0081 | 0.072 | Kp at 1 h [5]: > 0.05; Papp A→B at up to 20 µM [8]: 5 ×10⁻⁶ cm/s |
| CN1CCC(c2cn(-c3ccc(F)cc3)c3ccc(-c4ccnn4C)cc23)CC1 | 15 | 0.32 | 47 |  |  |  |  |
| CN1CCC(c2cn(-c3ccc(F)cc3)c3ccc(-c4nnn(C)n4)cc23)CC1 | 69 | 0.28 | 246 |  |  |  |  |
| CN1CCC(c2cn(-c3ccncc3)c3ccc(-c4ccnn4C)cc23)CC1 | 880 | 19 | 46 |  |  |  |  |
| COc1ccccc1N1CCN(CCN(C(=O)C2CCCCC2)c2ccccn2)CC1 [WAY-100,635] |  |  |  | 1.2 | 0.084 | 0.1 | Kp at 1 h [5]: 1.7; efflux ratio at up to 20 µM [9]: 0.9; Papp A→B at up to 20 µM [8]: 38 ×10⁻⁶ cm/s |
| CN1CCC(c2cn(-c3ccc(F)cc3)c3ccc(-c4ccn(C)n4)cc23)CC1 | 160 | 0.54 | 296 |  |  |  |  |
| CN1CCC(c2cn(-c3ccc(F)cc3)c3ccc(-c4cncnc4)cc23)CC1 |  |  |  | 35 | 0.0025 | 0.088 | fraction unbound at 5 h, 1000 ng/g [10]: 0.096; fraction unbound at 5 h, 1000 ng/g [11]: 0.1; fraction unbound at 5 h, 1000 ng/g [12]: 0.13; Papp A→B at 20 µM [14]: 13 ×10⁻⁶ cm/s; Ki [18]: 16 nM; Ki [19]: 13 nM |
| CN1CCC(c2cn(-c3ccncc3)c3ccc(-c4cncnc4)cc23)CC1 | 830 | 19 | 44 |  |  |  |  |
